Values joined by “and” are separate entries in the source; they are usually repeats but may differ in a detail not shown here. Equal entries are not always repeated. Active and inactive are the calls of the source. The rule behind the calls is not given here.
Key:
[1] = target: T1, Protein deacetylase HDAC6 (Homo sapiens, UniProt Q9UBN7); test: Inhibition of human recombinant HDAC6 after 30 mins by fluorescence assay
T1 sequence (Q9UBN7 whole entry): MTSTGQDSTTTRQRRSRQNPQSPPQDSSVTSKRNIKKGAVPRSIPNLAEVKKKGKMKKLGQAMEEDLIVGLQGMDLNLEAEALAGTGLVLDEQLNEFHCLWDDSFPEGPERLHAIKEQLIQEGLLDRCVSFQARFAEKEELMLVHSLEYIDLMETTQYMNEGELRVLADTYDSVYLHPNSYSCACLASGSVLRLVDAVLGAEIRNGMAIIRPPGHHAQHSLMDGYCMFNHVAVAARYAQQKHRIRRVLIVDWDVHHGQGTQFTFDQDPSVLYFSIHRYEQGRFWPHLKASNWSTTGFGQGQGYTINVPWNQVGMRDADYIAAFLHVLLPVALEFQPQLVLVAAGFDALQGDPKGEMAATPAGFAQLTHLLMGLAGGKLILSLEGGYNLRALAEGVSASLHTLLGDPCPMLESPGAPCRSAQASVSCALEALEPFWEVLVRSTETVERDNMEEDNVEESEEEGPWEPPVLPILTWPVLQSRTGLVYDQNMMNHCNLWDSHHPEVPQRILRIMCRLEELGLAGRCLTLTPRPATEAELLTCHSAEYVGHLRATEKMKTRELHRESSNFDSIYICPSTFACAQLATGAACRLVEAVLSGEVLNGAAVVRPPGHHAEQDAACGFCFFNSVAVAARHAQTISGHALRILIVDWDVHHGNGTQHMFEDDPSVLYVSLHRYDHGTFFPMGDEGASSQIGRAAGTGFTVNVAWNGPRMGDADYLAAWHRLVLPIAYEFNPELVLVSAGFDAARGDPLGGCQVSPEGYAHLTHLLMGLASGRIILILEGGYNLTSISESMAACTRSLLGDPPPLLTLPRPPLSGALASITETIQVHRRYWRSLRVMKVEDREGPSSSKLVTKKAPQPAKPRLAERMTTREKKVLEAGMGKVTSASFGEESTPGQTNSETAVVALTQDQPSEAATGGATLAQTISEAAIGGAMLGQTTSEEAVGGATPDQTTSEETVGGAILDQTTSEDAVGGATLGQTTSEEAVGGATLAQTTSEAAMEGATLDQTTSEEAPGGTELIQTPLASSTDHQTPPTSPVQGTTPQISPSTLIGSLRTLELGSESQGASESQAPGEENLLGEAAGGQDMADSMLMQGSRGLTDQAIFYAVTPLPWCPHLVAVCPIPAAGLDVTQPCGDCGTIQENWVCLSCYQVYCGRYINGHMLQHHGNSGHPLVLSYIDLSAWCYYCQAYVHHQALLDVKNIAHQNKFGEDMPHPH

HCT-116 [2] = test: Cytotoxicity against human HCT116 cells after 96 hrs by MTS-PMS assay; type: functional
Histone deacetylase 2 = Histone deacetylase 2 (Homo sapiens, UniProt Q92769); test: Inhibition of human recombinant HDAC2 after 30 mins by fluorescence assay
HCT-116 [3] = test: Ratio of IC50 for human HCT116 cells to IC50 for human HUT78 cells; type: functional
[4] = Cytotoxicity against human HDF after 72 hrs by MTS-PMS assay; conditions: HDF cells
Summary of the method: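 Dermal fibroblasts cultured in DMEM/F-12 with 40% FBS and 1% pen/strep; 5000 cells/well allowed to adhere 24 h at 37 °C, 5% CO2, then treated in triplicate at varying concentrations for 72 h. Antiproliferative readout by MTS–PMS; GI50 fitted by nonlinear regression; SAHA positive control.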

Histone deacetylase 4 [5] = target: T2, Histone deacetylase 4 (Homo sapiens, UniProt P56524); test: Inhibition of human recombinant HDAC4 after 30 mins by fluorescence assay
Summary of the method: (§1)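 Human recombinant HDAC isozyme with fluorogenic kit substrate, incubated with inhibitor 30 min at 37 °C. Deacetylation stopped by developer containing trichostatin A (1 μM final), then 15 min at room temperature. Fluorescence read at excitation 360 nm, emission 460 nm; percent inhibition, IC50 from nonlinear regression over varying concentrations; SAHA control.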

HuT78 = test: Cytotoxicity against human HUT78 cells after 72 hrs by MTS-PMS assay; type: functional
Summary of the method: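 HuT-78 maintained in Iscove's modified Dulbecco's medium, 20% FBS, 1% pen/strep, 1% L-glutamine; seeded in log phase at 50 000 cells/well, held 4 h at 37 °C, 5% CO2, then dosed in triplicate over a concentration range for 72 h. MTS–PMS readout; GI50 by nonlinear regression; SAHA positive control.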

Histone deacetylase 4 [6] = target: T2, Histone deacetylase 4; test: Inhibition of human recombinant HDAC4 at 1 uM after 30 mins by fluorescence assay; summary of the method: as §1

T2 sequence (P56524 whole entry): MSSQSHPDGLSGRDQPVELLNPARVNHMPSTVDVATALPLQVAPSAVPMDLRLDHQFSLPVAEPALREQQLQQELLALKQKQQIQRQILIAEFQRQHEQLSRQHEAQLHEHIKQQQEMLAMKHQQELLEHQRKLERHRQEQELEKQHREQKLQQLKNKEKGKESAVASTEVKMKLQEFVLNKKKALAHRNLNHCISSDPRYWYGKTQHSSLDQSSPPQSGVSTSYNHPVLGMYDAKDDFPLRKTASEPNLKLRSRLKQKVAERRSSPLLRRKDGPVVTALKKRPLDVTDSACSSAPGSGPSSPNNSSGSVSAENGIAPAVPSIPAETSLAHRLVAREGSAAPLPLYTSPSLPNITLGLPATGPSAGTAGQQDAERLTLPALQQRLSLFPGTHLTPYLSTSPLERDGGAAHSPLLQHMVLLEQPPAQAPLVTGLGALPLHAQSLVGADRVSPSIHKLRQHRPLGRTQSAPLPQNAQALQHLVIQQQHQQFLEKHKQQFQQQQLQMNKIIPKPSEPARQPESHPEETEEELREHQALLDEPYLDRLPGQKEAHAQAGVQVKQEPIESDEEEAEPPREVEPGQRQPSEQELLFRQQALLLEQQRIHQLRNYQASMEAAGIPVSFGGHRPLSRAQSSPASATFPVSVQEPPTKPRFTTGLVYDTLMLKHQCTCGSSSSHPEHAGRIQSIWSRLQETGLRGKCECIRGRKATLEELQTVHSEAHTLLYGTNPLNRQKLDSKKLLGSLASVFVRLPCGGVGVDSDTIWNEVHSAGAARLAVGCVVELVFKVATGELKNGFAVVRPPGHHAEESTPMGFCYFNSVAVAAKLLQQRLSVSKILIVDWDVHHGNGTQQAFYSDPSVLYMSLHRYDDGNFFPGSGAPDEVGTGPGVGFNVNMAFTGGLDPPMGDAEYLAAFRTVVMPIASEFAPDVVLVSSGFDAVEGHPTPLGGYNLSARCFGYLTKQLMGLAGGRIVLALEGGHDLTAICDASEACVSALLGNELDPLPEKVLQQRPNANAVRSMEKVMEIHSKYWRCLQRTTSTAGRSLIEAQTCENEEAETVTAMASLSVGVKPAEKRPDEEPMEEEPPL
Sequence of Histone deacetylase 2 (Q92769 whole entry): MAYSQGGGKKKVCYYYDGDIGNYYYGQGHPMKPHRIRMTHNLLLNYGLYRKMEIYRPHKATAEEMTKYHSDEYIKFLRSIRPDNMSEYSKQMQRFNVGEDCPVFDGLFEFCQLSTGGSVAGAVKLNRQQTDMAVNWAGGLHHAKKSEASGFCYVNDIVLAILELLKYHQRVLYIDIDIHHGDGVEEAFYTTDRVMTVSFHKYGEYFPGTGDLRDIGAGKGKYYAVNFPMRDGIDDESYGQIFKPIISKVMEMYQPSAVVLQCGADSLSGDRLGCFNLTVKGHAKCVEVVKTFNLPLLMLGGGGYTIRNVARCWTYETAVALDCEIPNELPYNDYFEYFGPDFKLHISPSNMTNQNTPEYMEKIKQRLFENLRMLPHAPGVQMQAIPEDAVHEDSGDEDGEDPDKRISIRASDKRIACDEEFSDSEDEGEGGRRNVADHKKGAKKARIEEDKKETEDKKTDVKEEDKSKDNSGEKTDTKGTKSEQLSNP

SMILES | IC50 [1] | GI50 (HCT-116 [2]) [nM] | GI50 (HCT-116 [2]; Homo sapiens, HCT-116, 96 h) [nM] | IC50 (Histone deacetylase 2) | Ratio IC50 (HCT-116 [3]) | GI50 at 72 h [4] [nM] | IC50 (Histone deacetylase 4 [5]) [nM] | GI50 (HuT78) [nM] | GI50 (HuT78; Homo sapiens, HuT78, 72 h) [nM] | inhibition (Histone deacetylase 4 [6])
CCOC(=O)NCCCC(=O)NCCc1ccccc1 | 433 nM and 434 nM | 29400 | 28300 | 0.112 nM and 0.119 nM | 20 | > 100000 | > 1000 | 1400 | 1300 | Active
O=C(CCCC(=O)NCCc1ccccc1)NO | 386 nM |  | 2300 | 3.5 nM |  | > 100000 | > 1000 |  | 700 | Active

From ChEMBL document CHEMBL3085682, “Santacruzamate A, a potent and selective histone deacetylase inhibitor from the Panamanian marine cyanobacterium cf. Symploca sp” (J Nat Prod, 2013)
